This passage reports IC50, Activity and inhibition results from ChEMBL document CHEMBL1152432, “2-Arylamino-4-amino-5-aroylthiazoles. "One-pot" synthesis and biological evaluation of a new class of inhibitors of tubulin polymerization” (J Med Chem, 2009).

SMILES strings stand for the structures. A value given as a limit tells only on which side of the number the result lay.

The test system of one assay is MOLT-4. The assay is described as follows: Antiproliferative activity against human MOLT4 cells after 2 days by coulter counter method. Particulars: MOLT-4, 48 h. It counts as functional, cell-based. In short, it runs like this: (§1)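 Cells seeded at 300,000-500,000 cells/mL, mixed 1:1 with compound dilutions and incubated 2 days at 37 °C. Cell number counted by Coulter counter. Mean ± SE of at least three independent experiments.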

A further assay relates to CCRF-CEM. Nature of the assay: Antiproliferative activity against human CEM cells after 2 days by coulter counter method. Conditions: 48 h. It counts as functional, cell-based. In outline:
as §1

The next assay has as its system L1210. The assay is described as follows: Antiproliferative activity against mouse L1210 cells after 2 days by coulter counter method. The assay is classed as functional, cell-based. Particulars: L1210, 48 h. In outline: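 Cells seeded at 300,000-500,000 cells/mL, mixed 1:1 with compound dilutions and incubated 2 days at 37 °C. Cell number counted by Coulter counter. IC50 is the concentration giving 50% inhibition of proliferation, taken from dose-response curves. Mean ± SE of at least three independent experiments.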

The next assay has as its system FM3A. The assay is described as follows: Antiproliferative activity against mouse FM3A cells after 2 days by coulter counter method. The assay is classed as functional, cell-based. Conditions: 48 h. In short, it runs like this:
as §1

For assay [1], the system named is HeLa. The assay is described as follows: Antiproliferative activity against human HeLa cells after 2 days by coulter counter method. The assay is classed as functional, cell-based. Particulars: 48 h. In short, it runs like this: as §1
The subject of assay [2] is HeLa. Nature of the assay: Induction of apoptosis in human HeLa cells assessed as appearance of hypodiploid cells after 24 hrs using propidium iodide staining by flow cytometry. The assay is classed as functional, cell-based. In outline: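 HeLa cells (5×10^5, exponential growth) exposed to a range of concentrations for 24 h, then ethanol-fixed (70%, ice-cold), RNaseA-treated and propidium iodide-stained for flow cytometry. Apoptotic fraction taken as the cells forming a sub-G1 peak.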

The next assay is filed under the species Bos taurus. Nature of the assay: Displacement of [3H]colchicine from bovine brain tubulin at 1 uM. In outline:
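Reaction mixtures held 1 μM bovine brain tubulin, 5 μM [3H]colchicine and 1 μM test compound. Inhibition of radiolabelled colchicine binding to tubulin was measured.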

Assay [3] in a line: Inhibition of bovine brain tubulin polymerization by turbidimetry. More on the design: species or system Bos taurus. In outline:
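Purified bovine brain tubulin (10 μM) preincubated with varying compound concentrations in glutamate buffer at 30 °C, then chilled to 0 °C. GTP added, mixtures warmed to 30 °C in a recording spectrophotometer and assembly followed turbidimetrically.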

Assay [4] deals with HeLa. Nature of the assay: Cell cycle arrest in human HeLa cells assessed as accumulation at G2/M phase at 30 nM after 24 hrs uisng propidium iodide staining by flow cytometry. The assay is classed as functional. In short, it runs like this:
(§2)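 Exponentially growing HeLa cells (5×10^5) treated 24 h. Floating and trypsinized cells pooled, fixed in ice-cold 70% ethanol, lysed with RNaseA buffer and stained with propidium iodide. DNA histograms acquired by flow cytometry. Percentages of G1, S and G2/M phases calculated on living cells, with the sub-G1 peak also scored.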

Assay [5] has as its system HeLa. Nature of the assay: Cell cycle arrest in human HeLa cells assessed as accumulation at G1 phase at 30 nM after 24 hrs uisng propidium iodide staining by flow cytometry. It counts as functional. In short, it runs like this:
as §2

The subject of assay [6] is HeLa. The assay is described as follows: Cell cycle arrest in human HeLa cells assessed as accumulation at S phase at 30 nM after 24 hrs uisng propidium iodide staining by flow cytometry. It counts as functional. In short, it runs like this: as §2
Assay [7] concerns HeLa. The assay is described as follows: Cell cycle arrest in human HeLa cells assessed as accumulation at subG1 phase at 30 nM after 24 hrs uisng propidium iodide staining by flow cytometry. It counts as functional. In outline: as §2

In the case of `COc1cccc(C(=O)c2sc(Nc3ccccc3)nc2N)c1`, the IC50 stood at 1300 nM in the assay on MOLT-4; 2300 nM with CCRF-CEM; 7600 nM in the assay on L1210; 6200 nM in the assay with FM3A; 1700 nM in the assay on HeLa [1].
Turning to `COc1cc(C(=O)c2sc(Nc3ccc(C)cc3)nc2N)cc(OC)c1OC`, the Activity result in the assay on HeLa [2] is “Dose-dependent effect”; in the assay with HeLa [4], 50.5%; with HeLa [5], 32.1%; in the assay on HeLa [6] it was 17.4%; in the assay on HeLa [7] it was 18.9%. The same compound yielded an inhibition in the assay filed under Bos taurus of 87%. In addition, the IC50 was 720 nM in [3]; 21 nM in the assay on MOLT-4; 41 nM in the assay on CCRF-CEM; 31 nM in the assay on L1210; 15 nM in the assay with FM3A; 86 nM with HeLa [1].
In the assay listed under Bos taurus, `COc1ccc(Nc2nc(N)c(C(=O)c3cccc(OC)c3)s2)cc1` gave an inhibition of 84%. Further, the half-maximal inhibitory concentration (IC50) worked out at 1400 nM in assay [3]; 4 nM in the assay with MOLT-4; 9.9 nM in the assay with CCRF-CEM; 35 nM in the assay with L1210; 50 nM in the assay with FM3A; 37 nM in the assay with HeLa [1]. Besides, the Activity in the assay on HeLa [4] was 39.2%; in the assay with HeLa [5], 40%; in the assay on HeLa [6] it was 20.8%; in the assay with HeLa [7], 9.6%.
Consider `Nc1nc(Nc2ccc(F)cc2)sc1C(=O)c1ccccc1`, for which the IC50 with MOLT-4, in the assay on CCRF-CEM, in the assay on L1210, in the assay with FM3A and with HeLa [1] was above 10000 nM in each case.
In the assay filed under Bos taurus, `Nc1nc(Nc2ccccc2)sc1C(=O)c1ccccc1` registered an inhibition of 35%. The IC50 amounted to 7300 nM in the assay with MOLT-4; 3900 nM in the assay on CCRF-CEM; 8100 nM in the assay with L1210; 8200 nM with FM3A; 6100 nM in the assay with HeLa [1].
For `COc1ccc(C(=O)c2sc(Nc3ccc(Cl)cc3)nc2N)cc1`, the IC50 in the assay with MOLT-4, in the assay on CCRF-CEM, in the assay with L1210, with FM3A and in the assay with HeLa [1] was above 10000 nM each time.
As to `COc1ccc(/C=C\c2cc(OC)c(OC)c(OC)c2)cc1O` [COMBRETASTATIN A4], it took 1400 nM to reach half-maximal inhibition in assay [3] (IC50).
With `COc1ccc(C(=O)c2sc(Nc3ccc(F)cc3)nc2N)cc1`, the IC50 with MOLT-4, with CCRF-CEM, in the assay on L1210, in the assay with FM3A and in the assay on HeLa [1] was above 10000 nM throughout.
Consider `COc1ccccc1C(=O)c1sc(Nc2ccccc2)nc1N`, for which the IC50 worked out at 1300 nM in the assay on MOLT-4; 730 nM with CCRF-CEM; 1100 nM with L1210; 1100 nM in the assay on FM3A; 1200 nM with HeLa [1].
Consider `Nc1nc(Nc2ccc(Cl)cc2)sc1C(=O)c1ccccc1`, for which the IC50 in the assay on MOLT-4, in the assay with CCRF-CEM, in the assay on L1210, with FM3A and with HeLa [1] was above 10000 nM each time.
For the compound `COc1ccc(Nc2nc(N)c(C(=O)c3ccc(Br)cc3)s2)cc1`, the IC50 with MOLT-4 is 16 nM; with CCRF-CEM, 39 nM; with L1210, 110 nM; with FM3A, 100 nM; in the assay on HeLa [1], 79 nM.
For `COc1ccc(C(=O)c2sc(Nc3ccccc3)nc2N)cc1` the same measures were 6900 nM, 9100 nM, above 10000 nM, above 10000 nM and above 10000 nM.
For `COc1ccc(/N=c2/[nH]c(N)c(C(=O)c3ccc(OC)cc3)s2)cc1` the same measures were 320 nM, 1200 nM, 470 nM, 630 nM and 330 nM.
Consider `COc1cccc(Nc2nc(N)c(C(=O)c3ccccc3)s2)c1`, for which, in the assay listed under Bos taurus, the inhibition worked out at 43%. The IC50 came to 3600 nM in [3]; 1500 nM in the assay with MOLT-4; 2900 nM in the assay with CCRF-CEM; 8200 nM with L1210; 5000 nM with FM3A; 3200 nM in the assay with HeLa [1].
On to `COc1cc(C(=O)c2sc(Nc3ccc(Cl)cc3)nc2N)cc(OC)c1OC`, for which the IC50 in the assay on MOLT-4 amounted to 110 nM; in the assay on CCRF-CEM, 190 nM; with L1210, 420 nM; in the assay with FM3A it was 420 nM; with HeLa [1], 180 nM.
In the case of `Cc1ccc(Nc2nc(N)c(C(=O)c3ccccc3)s2)cc1`, the IC50 in the assay on MOLT-4 was 210 nM; in the assay with CCRF-CEM, 370 nM; in the assay on L1210, 2800 nM; in the assay with FM3A, 1500 nM; in the assay with HeLa [1], 900 nM.
On to `COc1cc(C(=O)c2sc(Nc3ccccc3)nc2N)cc(OC)c1OC`, for which the Activity entry in the assay on HeLa [2] is “Dose-dependent effect”; in the assay with HeLa [4], 42.3%; with HeLa [5], 32.1%; in the assay on HeLa [6], 25.6%; in the assay with HeLa [7], 22.2%. The same compound came in with an inhibition in the assay filed under Bos taurus of 75%. Besides, the IC50 stood at 2500 nM in [3]; 6 nM in the assay on MOLT-4; 9.4 nM in the assay on CCRF-CEM; 18 nM in the assay on L1210; 23 nM in the assay with FM3A; 14 nM with HeLa [1].
In the case of `COc1ccc(Nc2nc(N)c(C(=O)c3ccc(Cl)cc3)s2)cc1`, the Activity entry with HeLa [2] was “Dose-dependent effect”; in the assay on HeLa [4] it was 64%; in the assay on HeLa [5], 17.1%; in the assay with HeLa [6], 18.9%; in the assay with HeLa [7], 23.3%. Besides, the inhibition in the assay filed under Bos taurus was 89%. Also, the half-inhibitory concentration (IC50) turned out to be 1100 nM in assay [3]; 13 nM in the assay on MOLT-4; 19 nM in the assay on CCRF-CEM; 84 nM in the assay with L1210; 59 nM in the assay with FM3A; 83 nM in the assay on HeLa [1].
For the compound `COc1ccc(Nc2nc(N)c(C(=O)c3ccc([N+](=O)[O-])cc3)s2)cc1`, the IC50 turned out to be 29 nM in the assay on MOLT-4; 31 nM in the assay with CCRF-CEM; 280 nM in the assay with L1210; 310 nM in the assay on FM3A; 350 nM in the assay with HeLa [1].
Take `COc1ccc(Nc2nc(N)c(C(=O)c3ccc(OC)c(OC)c3)s2)cc1`: the Activity result in the assay on HeLa [2] was “Dose-dependent effect”; with HeLa [4], 48.8%; in the assay with HeLa [5], 35.7%; in the assay with HeLa [6], 15.5%; in the assay on HeLa [7], 17.8%. In the assay filed under Bos taurus, this compound came in with an inhibition of 63%. The 50% inhibitory concentration (IC50) in assay [3] stood at 2800 nM; in the assay on MOLT-4, 37 nM; in the assay with CCRF-CEM, 10 nM; in the assay with L1210, 38 nM; in the assay with FM3A it was 71 nM; in the assay with HeLa [1], 52 nM.
Compound `Cc1ccc(Nc2nc(-n3ccnc3C)cs2)cc1` gave an inhibition in the assay filed under Bos taurus of 58%. Also, the IC50 came to 4000 nM in assay [3]; 510 nM in the assay on MOLT-4; 1500 nM in the assay on CCRF-CEM; 1800 nM with L1210; 1200 nM in the assay with FM3A; 530 nM with HeLa [1].
In the case of `COc1ccc(Nc2nc(N)c(C(=O)c3ccccc3)s2)cc1`, the IC50 in the assay on MOLT-4 is 230 nM; in the assay on CCRF-CEM, 300 nM; with L1210, 850 nM; in the assay with FM3A, 730 nM; with HeLa [1] it was 230 nM.
Turning to `COc1cc(C(=O)c2sc(Nc3ccc(F)cc3)nc2N)cc(OC)c1OC`, the IC50 amounted to 280 nM in the assay on MOLT-4; 400 nM with CCRF-CEM; 900 nM in the assay on L1210; 58 nM with FM3A; 440 nM with HeLa [1].
Consider `COc1ccc(C(=O)c2sc(Nc3ccccc3)nc2N)cc1OC`, for which the IC50 in the assay with MOLT-4 is 5500 nM; in the assay on CCRF-CEM, 6900 nM; in the assay with L1210, above 10000 nM; in the assay on FM3A it was above 10000 nM; in the assay on HeLa [1], 6000 nM.
`COc1cccc(Nc2nc(N)c(C(=O)c3cc(OC)c(OC)c(OC)c3)s2)c1`: the IC50 in the assay with MOLT-4 was 530 nM; with CCRF-CEM, 1300 nM; in the assay on L1210 it was 2100 nM; in the assay on FM3A it was 2000 nM; with HeLa [1], 1000 nM.
Regarding `COc1ccc(Nc2nc(N)c(C(=O)c3cc(OC)c(OC)c(OC)c3)s2)cc1`, the IC50 in the assay on MOLT-4 was found to be 480 nM; in the assay on CCRF-CEM it was 1100 nM; in the assay on L1210, 1500 nM; in the assay with FM3A it was 2200 nM; in the assay with HeLa [1] it was 560 nM.
